Results taken from PubChem BioAssay.
Active and inactive are the calls of the source.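 How the source made its calls, unless noted: active means GFP response above 150% of the DMSO level; inconclusive means fewer than 70 events counted for a yeast strain; inactive means the rest.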

Tests used:
[1] = RPL19A-GFP modulators, yeast TOR pathway, confirmation, cell-based, S. cerevisiae, flow cytometry, cherry picks, mother/daughter gates (AID 2270;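 active means GFP response below 50% of the DMSO control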); conditions: S. cerevisiae RPL19A-GFP strain, 3 h, at 10 µM, stronger effect = lower value, 100 = same GFP as DMSO wells
[2] = LAP4-GFP expression modulators in yeast, confirmation, cell-based, cherry picks, flow cytometry, mother/daughter gates (AID 2271;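 active means GFP response above 150% of the DMSO control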;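 further: ratio of sample to DMSO plate mean so 100% equals DMSO level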); conditions: S. cerevisiae LAP4-GFP strain, 3 h, at 10 µM, stronger effect = higher value, 100 means same as DMSO control
How it was run: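 Test system: GFP-fusion yeast strain / Amount: 0.2 OD600 cells / Buffer or medium: SC medium / Dosing: 10 µM single dose / Incubation: compound exposure 3 h at 30 °C, end-over-end rotation / Detection: HT flow cytometry, GFP fluorescence channel / Evaluation: median GFP fluorescence as percent of plate-mean DMSO wells / Control set: DMSO-only negative wells, rapamycin 400 ng/mL positive wells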

[3] = modulators of MEP2-GFP levels in yeast, confirmation, S. cerevisiae, flow cytometry GFP, cherry picks (AID 2272;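 active means GFP response above 150% of the DMSO control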;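 further: ratio of well signal to plate DMSO mean so 100% equals DMSO level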); conditions: S. cerevisiae MEP2-GFP strain, 3 h, at 10 µM, stronger effect = higher value
[4] = AGP1-GFP expression modulators, hit retest, confirmation, cell-based, flow cytometry, S. cerevisiae, cherry picks (AID 2273);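 further: median GFP channel fluorescence over the whole cell population gate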; conditions: S. cerevisiae AGP1-GFP strain, 3 h, at 10 µM
[5] = modulators of CIT2-GFP expression in yeast, confirmation, S. cerevisiae, GFP fusion, cherry picks, mother/daughter gates (AID 2274); conditions: S. cerevisiae CIT2-GFP strain, flow cytometry, 3 h, at 10 µM, stronger effect = higher value
[6] = measured here: daughter cell gate
[7] = measured here: mother cell gate
[8] = measured here: daughter cell gate response
[9] = measured here: mother cell gate response

Compound | GFP response vs DMSO [1] | GFP response vs DMSO [1, 6] [%] | GFP response vs DMSO [1, 7] [%] | GFP response relative to DMSO [2] | GFP response relative to DMSO [2, 8] [%] | GFP response relative to DMSO [2, 9] [%] | GFP response vs DMSO [3] | GFP response, % of DMSO [4] | GFP response, % of DMSO [5] | GFP response, % of DMSO [5, 6] [%] | GFP response, % of DMSO [5, 7] [%]
CC1CC2=C(CC1/C=N/NC(N)=S)C(C)(C)CCC2 (stereo not drawn) | 96.4% (inactive) | 92.7 | 95.3 | 110% (inactive) | 106 | 113 | 107% (inactive) | 97.5% (inactive) | 91.5% (inactive) | 88.4 | 90.7
COCC(=O)Nc1cc([N+](=O)[O-])ccc1C | 99.5% (inactive) | 101 | 99.8 | 101% (inactive) | 99.3 | 99.5 | 102% (inactive) | 98.4% (inactive) | 99.3% (inactive) | 100 | 98
COc1ccc(N2CCN(c3nc4c(C)cccn4c(=O)c3/C=C(\C#N)C(N)=O)CC2)cc1 | 97.8% (inactive) | 97.3 | 97.5 | 101% (inactive) | 101 | 101 | 103% (inactive) | 106% (inactive) | 103% (inactive) | 105 | 102
O=C(/C=C/c1ccccc1)C1=C(O)C(=O)N(CCO)C1c1cccc([N+](=O)[O-])c1 (stereo not drawn) | 99.8% (inactive) | 99.3 | 100 | 97.7% (inactive) | 101 | 97.4 | 101% (inactive) | 103% (inactive) | 100% (inactive) | 101 | 99.3
O=C(N=Nc1c(O)[nH]c2ccccc12)c1ccco1 | 98.2% (inactive) | 98.6 | 97.8 | 99.8% (inactive) | 98.2 | 102 | 98.8% (inactive) | 100% (inactive) | 103% (inactive) | 102 | 102
Cc1c(C(=O)Nc2ccccc2)cnn1-c1ccccc1 | 98.2% (inactive) | 97.4 | 99.2 | 103% (inactive) | 101 | 105 | 105% (inactive) | 96.8% (inactive) | 104% (inactive) | 97.2 | 103
COc1ccccc1/C=C/C=N/NC(=O)c1cccs1 | 97.8% (inactive) | 97.3 | 97.5 | 99.8% (inactive) | 95.6 | 102 | 107% (inactive) | 100% (inactive) | 99.1% (inactive) | 96.5 | 97.7
C/C(=N\NC(=O)c1ccc(Cl)cc1)c1cccc(NC(=O)C(C)C)c1 | 95.8% (inactive) | 95.1 | 95.8 | 99.2% (inactive) | 99.2 | 97.2 | 96.2% (inactive) | 97.2% (inactive) | 101% (inactive) | 101 | 101
Cc1ccc2[nH]c(C)c(/C=C/c3cc[n+](C)cc3)c2c1 | 118% (inactive) | 120 | 117 | 198% (active) | 210 | 190 | 268% (active) | 122% (inactive) | 223% (active) | 241 | 211
CCCC(=O)Nc1ccc(C(=O)/C=C/c2ccc(SC)cc2)cc1 | 99.5% (inactive) | 98.1 | 99.2 | 105% (inactive) | 103 | 105 | 102% (inactive) | 97.2% (inactive) | 95.2% (inactive) | 94.8 | 93.4
O=C(c1ccccc1F)N1CCN(c2cccc(C(F)(F)F)c2)CC1 | 98.2% (inactive) | 97.6 | 96.5 | 97.7% (inactive) | 101 | 96.4 | 108% (inactive) | 106% (inactive) | 95.8% (inactive) | 97.6 | 94.9
COc1cccc(/C=C2\C(=O)N(c3cccc(C)c3)C(=O)c3ccccc32)c1 | 96% (inactive) | 92 | 92.8 | 168% (active) | 145 | 180 | 98.8% (inactive) | 104% (inactive) | 79.7% (inactive) | 84.1 | 71.8
Cc1nn(C)c(C)c1N1C(=O)c2cccc3c(Br)ccc(c23)C1=O | 103% (inactive) | 102 | 103 | 136% (inactive) | 137 | 134 | 207% (active) | 112% (inactive) | 148% (inactive) | 152 | 141
COc1ccc(C(=O)NNC(=S)NC(=O)/C=C/c2cccs2)cc1 | 106% (inactive) | 109 | 104 | 201% (active) | 173 | 198 | 120% (inactive) | 121% (inactive) | 108% (inactive) | 112 | 100
O=C(Nc1nc2ccc(F)cc2s1)c1ccccn1 | 102% (inactive) | 102 | 99.3 | 185% (active) | 156 | 193 | 116% (inactive) | 107% (inactive) | 99.7% (inactive) | 105 | 92.8
C=CCNC(=O)/C(C#N)=C/c1c(N(Cc2ccccc2)Cc2ccccc2)nc2ccccn2c1=O | 98.8% (inactive) | 98.6 | 98.8 | 99.8% (inactive) | 99.7 | 99.2 | 103% (inactive) | 101% (inactive) | 94.7% (inactive) | 96.8 | 94.7
COc1ccc(-c2cc3cc(C(=O)O)ccn3c2C(=O)c2ccccc2)cc1 | 97% (inactive) | 95.6 | 98.4 | 107% (inactive) | 106 | 108 | 105% (inactive) | 98.3% (inactive) | 98.3% (inactive) | 99.1 | 99.7

Compound | GFP response vs DMSO [1] | GFP response vs DMSO [1, 6] [%] | GFP response vs DMSO [1, 7] [%] | GFP response relative to DMSO [2] | GFP response relative to DMSO [2, 8] [%] | GFP response relative to DMSO [2, 9] [%] | GFP response vs DMSO [3] | GFP response, % of DMSO [4] | GFP response, % of DMSO [5] | GFP response, % of DMSO [5, 6] [%] | GFP response, % of DMSO [5, 7] [%]
O=C(NCCN1CCOCC1)c1ccc(CS(=O)(=O)Cc2ccccc2F)o1 | 99.6% (inactive) | 100 | 99.7 | 98.6% (inactive) | 99.7 | 98.2 | 103% (inactive) | 104% (inactive) | 110% (inactive) | 108 | 110
Clc1ccc(OCCn2cnc3ccccc32)c(Cl)c1 | 87.5% (inactive) | 82.3 | 89.4 | 134% (inactive) | 123 | 142 | 89.9% (inactive) | 92.7% (inactive) | 82.6% (inactive) | 80.7 | 84.3
COc1cc(/C=C2\N=C(c3c(-c4ccccc4)noc3C)OC2=O)ccc1OC(C)=O | 98.6% (inactive) | 100 | 98.9 | 91.5% (inactive) | 92.8 | 89.7 | 100% (inactive) | 99.3% (inactive) | 103% (inactive) | 103 | 101
O=C(Nc1c2c(nn1-c1ccccc1)CS(=O)C2)c1ccco1 (stereo not drawn) | 96.5% (inactive) | 97.3 | 95 | 92.9% (inactive) | 96 | 95.4 | 99.3% (inactive) | 100% (inactive) | 97.2% (inactive) | 99.3 | 96
COc1ccc(C(=O)c2no[n+]([O-])c2C(=O)c2ccc(OC)cc2)cc1 | 90.1% (inactive) | 83.3 | 86.6 | 149% (inactive) | 134 | 153 | 94.1% (inactive) | 92.9% (inactive) | 82.6% (inactive) | 77.1 | 73.6
CCOC(=O)c1ccc(NC(=O)CCc2nc(-c3ccc(C)cc3)no2)cc1 | 101% (inactive) | 102 | 100 | 98.2% (inactive) | 99.1 | 98.4 | 107% (inactive) | 100% (inactive) | 91.5% (inactive) | 90.2 | 93.2
COc1ccc(OC)c(C2CC(c3c(-c4ccccc4)c4cc(Cl)ccc4[nH]c3=O)=NN2S(C)(=O)=O)c1 (stereo not drawn) | 100% (inactive) | 99 | 102 | 92.6% (inactive) | 92.5 | 97.2 | 100% (inactive) | 96.1% (inactive) | 97.8% (inactive) | 96.5 | 97.7
CCc1ccc2c(c1)/C(=C/C(=O)c1cccs1)C(=O)N2 | 94.9% (inactive) | 94.7 | 87.7 | 178% (active) | 156 | 171 | 100% (inactive) | 104% (inactive) | 91.3% (inactive) | 91.5 | 84.8
O=C(Nc1nc(-c2ccccc2)cs1)c1ccc(Br)o1 | 102% (inactive) | 101 | 101 | 106% (inactive) | 101 | 108 | 99% (inactive) | 94.9% (inactive) | 108% (inactive) | 105 | 107
O=C(COC(=O)/C=C/c1cccs1)Nc1nc(-c2cccc(Br)c2)cs1 | 102% (inactive) | 103 | 102 | 89% (inactive) | 94.1 | 89 | 100% (inactive) | 96.7% (inactive) | 110% (inactive) | 108 | 112
CCc1noc(C)c1C(=O)Nc1nc(-c2ccc(Cl)cc2Cl)c(C)s1 | 98.8% (inactive) | 99.1 | 98.8 | 98.8% (inactive) | 99.3 | 97.5 | 99.5% (inactive) | 102% (inactive) | 96.4% (inactive) | 96.4 | 94.5
COc1ccccc1N1C(=O)CC(Sc2nccc(C)n2)C1=O (stereo not drawn) | 101% (inactive) | 98.6 | 102 | 95.7% (inactive) | 95.9 | 95.2 | 99% (inactive) | 99.6% (inactive) | 98.8% (inactive) | 93.8 | 99.3
Cc1cccc(CN2CCSc3sccc3C2=O)c1 | 96.8% (inactive) | 95.7 | 96.5 | 125% (inactive) | 127 | 126 | 131% (inactive) | 98.2% (inactive) | 112% (inactive) | 114 | 109
O=C1c2ccsc2SCCN1Cc1ccc(Cl)cc1Cl | 96% (inactive) | 94.2 | 95.5 | 108% (inactive) | 107 | 110 | 94.7% (inactive) | 98.2% (inactive) | 90.1% (inactive) | 90.2 | 91.9
O=C1C=CC(=O)N1N(c1ccccc1)c1ccccc1 | 96.2% (inactive) | 90.7 | 87.1 | 209% (active) | 148 | 208 | 127% (inactive) | 114% (inactive) | 95.9% (inactive) | 88.9 | 79.8
COc1ccc(C2CC(c3ccccc3)=NN2S(=O)(=O)c2ccc(C)cc2)c(OC)c1 (stereo not drawn) | 102% (inactive) | 98.8 | 100 | 102% (inactive) | 99.1 | 104 | 103% (inactive) | 101% (inactive) | 102% (inactive) | 99.2 | 99.3
